Reference: the EternaBench riboswitch data

System: MS2 coat protein
Assay: apparent Kd, MS2 coat protein; higher = weaker binding; RNA-MaP array; FMN 200 µM where present
In short: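 Stalled E. coli RNA polymerase transcribed the designs on Illumina sequencing-chip clusters. SNAP-549-labelled MS2 coat protein was titrated from 0.7 or 1.5 nM, doubling to 3 µM, without and then with constant ligand, in 100 mM Tris-HCl pH 7.5, 80 mM KCl, 4 mM MgCl2, BSA, DTT, yeast tRNA and Tween-20. Per-cluster binding curves were fitted to green signal normalised to red-channel RNA signal and control-cluster median Fmax. The apparent Kd is the median of the filtered fits.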

[1] = designed as: OFF switch for flavin mononucleotide, no ligand
[2] = ligand present: flavin mononucleotide, designed as: OFF switch for flavin mononucleotide
[3] = designed as: ON switch for flavin mononucleotide, no ligand
[4] = ligand present: flavin mononucleotide, designed as: ON switch for flavin mononucleotide

Row | Sequence | apparent Kd [1] [nM] | apparent Kd [2] [nM] | apparent Kd [3] [nM] | apparent Kd [4] [nM]
1 | CCAUGACAAAGUCAUGGAAUACGAACAUGAGGAUCACCCAUGUAGGAUAUGCUACUCAAAGAGUAGCAGAAGGACAUGUGUCUU | 29.9 | 156 |  | 
2 | CAGGGUCGUAUUCAGCCCGUCCACAUGAGGAUCACCCAUGUCAAGGAUAUAGAUUAAAAUACAAGCUAGAAGGUGACGCUGGGU | 14.3 | 42.6 |  | 
3 | CCAGAGAUAUGAGGAUAUCGAGUGGAUAACACUCGAGAAGGCAUGUGAAAACAUGAGGAUCACCCAUGUAUGAUCUACUCUGGA |  |  | 50.6 | 23.8
4 | GUGCAUGUGCGAACUAACCCACAUGAGGAUCACCCAUGUAGGAGAAGGGUCCGGAGGUGCCGUGGACAGGAUAUCCUACGCCUU | 17.5 | 33.2 |  | 
5 | UCAUACAUGACAUGACAUGAGGAUCACCCAUGUCCAUGUUACAAGGAUAUGUACAUGAAACAUGUACAGAAGGUGUAUUGGACU | 15.4 | 29.4 |  | 
6 | GGAGCUCAUCAAUACAUGAGGAUCACCCAUGUCGAAUGAUAUGAGGAUAUGCAUCGGAAAACGAUGUAGAAGGCAUAGAGCUCC |  |  | 15.3 | 6.63
7 | AAAUAAACUAGCAUAAUAACCUCACAUGAGGAUCACCCAUGUCAGGAUAUCUGUCCUAAAAGGACAGAGAAGGGACGUGCUAGG | 5.68 | 6.95 |  | 
8 | GGAUAGGACAGAGGAUAUACGUGCUAGAGAUACUAGCAAAAUUUCCUCACAUGAGGAUCACCCAUGUAGAAGGCUGUCCUAUCU | 45.2 | 882 |  | 
9 | CACGGUGAUGUAGGAUAUACGCUGGAAUACAGCGUAGAAGGACAUGAGGAUCACCCAUGUAAAGUGUCUCCAAAUAACACCGUG | 32.5 | 90.5 |  | 
10 | CAGGAUAGAGGAUAUACAUAGAUACAGAUUCAUGUAAUCCUACAUGAGGAUCACCCAUGUAGAAGGCUAUCCUG | 14.9 | 64.9 |  | 
11 | UAAACGUUCUAGAAGGUGCUUUUGUUAAACAAGCAAGGAUAUAGACAUGAGGAUCACCCAUGUCUUUAAGACAUCGACAUACUU | 7.91 | 8.63 |  | 
12 | AUAUUUAAUGAGGAUAUCGUUGCGGGUACGUAGCGAGAAGGCAUUACAUGAGGAUCACCCAUGUAGUGUGGGUU | 21.3 | 68.3 |  | 
13 | GGUACUCAAAGAGUACUGAGUCGAACAUGAGGAUCACCCAUGUAGGAUAUGCGAGUUUUGAAUUUGCAGAAGGACAUUUGCAGC | 9.34 | 10.8 |  | 
14 | UUUUAACAUGAGGAUCACCCAUGUGAGGAUAUCGAUUUUUUUAUUAAUAUUAAUAAAACGAGAAGGCACAUUUU | 76.2 | 75.9 |  | 
15 | GGGUACAUCGGAGGAUAUCAUGUAAAUACAUGAGGAUCACCCAUGUCGAUGGUGACAUCGGAGAUUGAGAAGGCCGAUGUACCG |  |  | 245 | 9.37
16 | CUGAGUAGUCAGGAUAUGUGGUACAAAAGUACUGCAGAAGGGAUUACAUGAGGAUCACCCAUGUUUUCUUCAUG |  | 125 |  | 
17 | GUCAGCUCGUGAGGAUAUACAACACUGCUUCGGCAGUGUAUUAAGAUCACAUGAGGAUCACCCAUGUAGAAGGCACGAACUGAU | 12.9 | 212 |  | 
18 | GUGUUUGAUGAGGAUAUCGCUGUGGGUACACAGCGAGAAGGCAUUACAUGAGGAUCACCCAUGUAGUGUGGGUU | 24 | 105 |  | 
19 | AUGCUCGUGUGAGGAUAUGCCGCCGUUUCGGCUGCAGAAGGUGCUACGUUACAUGAGGAUCACCCAUGUCUCUGUUGUUUCGUG |  |  | 24.4 | 25.5
20 | UUUUACGUUUCGUAGCAGUGUCAUCGAGAAGGCCCUGACAUGAGGAUCACCCAUGUUGUUACAUGGGAGGAUAUCGAUGAUUUU |  |  | 16.4 | 5.21
21 | CCACAGAUAGGAUAUACUGGGUGGGAUAAAUAUUUCCUGUGACAUGAGGAUCACCCAUGUAGAAGGAUCACAAG | 38.2 | 42.4 |  | 
22 | GGGCCACAUGAGGAUCACCCAUGUAAACCCGUGCUCAGGGCACAGGAUAUGGGCCUGGAUGAGGCCCAGAAGGGUGGUCUGGCC |  |  | 40.1 | 16.3
23 | CGAAGUACGUAAGGAUAUACCGUGAGGACAACGGUAGAAGGUACAACAACAUGAGGAUCACCCAUGUGGACCUCUCGGCGUUGU | 394 | 617 |  | 
24 | UAUUUACAUGAGGAUCACCCAUGUUAGGAUAUGUUUCUAUCGUCGAAAGAUGAUAUUUGCAGAAGGGACAUUAU | 20.5 | 23.3 |  | 
25 | ACGUGUUAUACAGGAUAUGUUUAGGUACAAUCAUCCAGAUAUUAAUUUAUAACAGAAGGGUAAACAUGAGGAUCACCCAUGUCA | 18.4 | 15.1 |  | 
26 | ACAUGAGGAUCACCCAUGUAUACAUAGGAUAUUGGUGAUCAGGGAUGUUUUACAGGAUAUGUCUGCGAGAAGGAUGCAAGUAGU |  |  | 238 | 48.3
27 | AUACCACGAGGAUAUCGUCUAUAAUACAUGAGGAUCACCCAUGUUAUAUCUGUAAUGUUUCGAGAAGGCGUGUUUU | 17.5 | 14.2 |  | 
28 | GCAGCUAAUGCAGGAUAUCAGCACGUGUAGUGCUGAGAAGGGCACAUGAGGAUCACCCAUGUGAUCAAUUAAUAUUAAUGCUGC | 24.9 | 152 |  | 
